Experiment [1] has as its target T1, Prostaglandin G/H synthase 2 (Mus musculus, UniProt Q05769).
T1 sequence (Q05769 whole entry): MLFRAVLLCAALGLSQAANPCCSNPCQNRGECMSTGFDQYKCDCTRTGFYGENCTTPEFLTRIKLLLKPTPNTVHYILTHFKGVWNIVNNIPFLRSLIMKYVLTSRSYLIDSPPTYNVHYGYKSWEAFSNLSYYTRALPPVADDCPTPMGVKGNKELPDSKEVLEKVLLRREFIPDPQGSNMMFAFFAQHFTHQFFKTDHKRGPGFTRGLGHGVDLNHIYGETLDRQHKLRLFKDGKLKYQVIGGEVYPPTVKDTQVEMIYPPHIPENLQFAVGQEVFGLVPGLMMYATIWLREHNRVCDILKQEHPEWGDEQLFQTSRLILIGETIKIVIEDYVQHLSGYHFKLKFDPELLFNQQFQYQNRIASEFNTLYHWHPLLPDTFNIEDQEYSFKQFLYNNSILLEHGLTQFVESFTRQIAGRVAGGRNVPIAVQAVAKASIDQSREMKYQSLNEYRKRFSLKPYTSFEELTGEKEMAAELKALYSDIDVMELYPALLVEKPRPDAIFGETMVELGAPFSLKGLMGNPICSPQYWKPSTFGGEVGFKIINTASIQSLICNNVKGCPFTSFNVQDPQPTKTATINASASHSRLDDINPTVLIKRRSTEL
The experiment is described as follows: Inhibition of COX-2 in LPS-induced mouse J774 cells assessed as inhibition of PEG2 production after 24 hrs by radioimmuno assay. The class given is cell-based.

The species entered for experiment [2] is Mus musculus. The experiment is described as follows: Selectivity index, ratio of IC50 for inhibition of COX-1 in mouse J774 cells to IC50 for inhibition of COX-2 in LPS-induced mouse J774 cells. The class given is cell-based.
Experiment [3] has as its target T2, Prostaglandin G/H synthase 1 (Mus musculus, UniProt P22437).
T2 sequence (P22437 whole entry): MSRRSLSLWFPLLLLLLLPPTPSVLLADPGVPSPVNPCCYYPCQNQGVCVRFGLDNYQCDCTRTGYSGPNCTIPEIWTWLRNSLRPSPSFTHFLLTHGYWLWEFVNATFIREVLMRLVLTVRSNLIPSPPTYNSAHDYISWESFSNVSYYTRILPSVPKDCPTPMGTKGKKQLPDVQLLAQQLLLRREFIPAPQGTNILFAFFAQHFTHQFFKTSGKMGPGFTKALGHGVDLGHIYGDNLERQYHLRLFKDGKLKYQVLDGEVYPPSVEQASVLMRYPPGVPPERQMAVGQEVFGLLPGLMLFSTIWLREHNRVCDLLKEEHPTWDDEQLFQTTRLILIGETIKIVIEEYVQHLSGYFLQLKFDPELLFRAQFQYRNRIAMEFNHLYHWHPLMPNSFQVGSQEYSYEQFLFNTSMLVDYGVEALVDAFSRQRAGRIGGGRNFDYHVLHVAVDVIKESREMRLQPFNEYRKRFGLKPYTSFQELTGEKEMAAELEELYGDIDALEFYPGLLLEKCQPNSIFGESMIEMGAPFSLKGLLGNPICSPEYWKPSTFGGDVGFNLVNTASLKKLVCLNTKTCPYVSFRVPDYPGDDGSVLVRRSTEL
Description: Inhibition of COX-1 in mouse J774 cells assessed as inhibition of PEG2 production using arachidonic acid as substrate pretreated for 15 mins followed by substrate addition measured after 30 mins by radioimmuno assay. The class given is cell-based. In outline: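 Murine J774 macrophages were adhered 2 h at 37 °C in 5% CO2 and given fresh medium. They were pretreated 15 min with compound (10 µM; 0.1–1 µM when inhibition exceeded 50%), then incubated 30 min at 37 °C with 15 µM arachidonic acid. Supernatant PGE2 was measured by RIA. Values are means of 3 experiments of % inhibition versus control, with IC50 from a sigmoidal variable-slope fit.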

The test system of experiment [4] is Rattus norvegicus. Description: Antiinflammatory activity in rat assessed as effect on carrageenan-induced paw edema by measuring paw volume at 20 mg/kg, po administered as single dose preincubated with carrageenan for 4 hrs and followed by compound treatment and measured after 30 mins by plethysmometer (reference value: 2.78 +/- 0.09 ml). The class given is functional. (In general: In the carrageenan paw model, swelling and tenderness develop within hours.)

The subject of experiment [5] is Rattus norvegicus. The experiment is described as follows: Anti-inflammatory activity in rat assessed as effect on carrageenan-induced hyperalgesia by measuring paw pressure tolerance at 20 mg/kg, po administered as single dose preincubated with carrageenan for 4 hrs and followed by compound treatment and measured after 30 mins by paw-pressure test (reference value: 33.9 +/- 3.7 g). The class given is functional.

Experiment [6] has as its system Mus musculus. Description: Antinociceptive activity in Swiss albino mouse model of acetic-acid-induced writhing assessed as inhibition of writhing numbers at 20 mg/kg, po measured starting 5 mins post acetic acid challenge for 10 mins (reference value: 30.5 +/- 3.7). Background: In writhing tests, fewer writhes than in controls are read as antinociception.
Experiment [7] deals with Rattus norvegicus. Description: Anti-inflammatory activity in rat assessed as effect on carrageenan-induced hyperalgesia by measuring paw pressure tolerance at 20 mg/kg, po administered as single dose preincubated with carrageenan for 4 hrs and followed by compound treatment and measured after 60 mins by paw-pressure test (reference value: 37.2 +/- 3.5 g). The class given is functional.

The subject of experiment [8] is Mus musculus. The experiment is described as follows: Antinociceptive activity in Swiss albino mouse model of acetic-acid-induced writhing assessed as inhibition of writhing numbers at 40 mg/kg, po measured starting 5 mins post acetic acid challenge for 10 mins (reference value: 30.5 +/- 3.7).
For experiment [9], the system named is Mus musculus. Description: Antinociceptive activity in Swiss albino mouse model of acetic-acid-induced writhing assessed as inhibition of writhing numbers at 10 mg/kg, po measured starting 5 mins post acetic acid challenge for 10 mins (reference value: 30.5 +/- 3.7).
Experiment [10] relates to Rattus norvegicus. The experiment is described as follows: Antiinflammatory activity in rat assessed as inhibition of carrageenan-induced paw edema by measuring paw volume at 20 mg/kg, po administered as single dose preincubated with carrageenan for 4 hrs and followed by compound treatment and measured after 1 hr by plethysmometer relative to untreated control. The class given is functional.

Experiment [11] has as its system Rattus norvegicus. The experiment is described as follows: Anti-inflammatory activity in rat assessed as effect on carrageenan-induced hyperalgesia by measuring paw pressure tolerance at 20 mg/kg, po administered as single dose preincubated with carrageenan for 4 hrs and followed by compound treatment and measured after 90 mins by paw-pressure test (reference value: 36.7 +/- 4 g). The class given is functional.

Structures are written as SMILES.

For `CCC[S+]([O-])CCc1cc(-c2ccc(S(C)(=O)=O)cc2)n(-c2ccccc2)c1C` (centres undefined), the IC50 – broadly, the concentration that inhibits the measured activity by half – in experiment [1] was 0.06 µM; in experiment [3], above 10 µM. For the same compound, the Ratio IC50 in the experiment filed under Mus musculus [2] was above 167.

Take `CCCSCCc1cc(-c2ccc(S(C)(=O)=O)cc2)n(-c2cccc(F)c2)c1C`: the Activity was 1.74 mL with Rattus norvegicus [4]; 41.5 g with Rattus norvegicus [5]; 23.4 with Mus musculus [6]; 38.8 g in the experiment on Rattus norvegicus [7]; 23.7 in the experiment on Mus musculus [8]; 30.3 with Mus musculus [9]. Besides, the Activity in the experiment on Rattus norvegicus [11] is reported as 37.2 g. The results for the IC50 in experiment [1] and in experiment [3] were 0.285 µM and above 10 µM, respectively. Also, the Ratio IC50 in the experiment filed under Mus musculus [2] is above 24. Further, the inhibition in vivo (commonly how much of the control response was suppressed) at 20 mg/kg in the experiment on Rattus norvegicus [10] is 100%.

`CCCS(=O)(=O)CCc1cc(-c2ccc(S(C)(=O)=O)cc2)n(-c2ccccc2)c1C`: the IC50 in experiment [1] is 0.034 µM; in experiment [3], above 10 µM. Moreover, in the experiment filed under Mus musculus [2], the Ratio IC50 was above 294.

Turning to `CCCSCCc1cc(-c2ccc(S(C)(=O)=O)cc2)n(-c2ccc(F)cc2)c1C`, the Activity in the experiment with Rattus norvegicus [4] worked out at 1.75 mL; in the experiment with Rattus norvegicus [5], 57.3 g; with Mus musculus [6], 17.4; with Rattus norvegicus [7], 50.4 g; in the experiment with Mus musculus [8], 15.9; in the experiment on Mus musculus [9] it was 28.7. For the same compound, the Activity in the experiment on Rattus norvegicus [11] came out at 41.9 g. Also, the IC50 in experiment [1] was 0.011 µM; in [3], above 10 µM. The Ratio IC50 in the experiment filed under Mus musculus [2] was above 909. For the same compound, the inhibition in vivo at 20 mg/kg in the experiment on Rattus norvegicus [10] was found to be 100%.

As to `CCCS(=O)(=O)CCc1cc(-c2ccc(S(C)(=O)=O)cc2)n(-c2ccc(F)cc2)c1C`, the IC50 is 0.044 µM in experiment [1] and above 10 µM in experiment [3]. Besides, the Ratio IC50 in the experiment filed under Mus musculus [2] was above 227.

Consider `Cc1c(CCOCCO)cc(-c2ccc(S(C)(=O)=O)cc2)n1-c1ccc(F)cc1`, for which, in experiment [3], the IC50 was above 10 µM.

Consider `CCC[S+]([O-])CCc1cc(-c2ccc(S(C)(=O)=O)cc2)n(-c2ccc(F)cc2)c1C` (centres undefined), for which the Activity in the experiment on Rattus norvegicus [4] is 1.55 mL; in the experiment with Rattus norvegicus [5], 53.5 g; in the experiment with Mus musculus [6], 23.4; in the experiment with Rattus norvegicus [7] it was 42.5 g; with Mus musculus [8] it was 20.3; in the experiment on Mus musculus [9], 28.8. The Activity in the experiment on Rattus norvegicus [11] worked out at 38.2 g. Also, the IC50 in experiment [1] was 0.04 µM; in experiment [3] it was above 10 µM. Also, the Ratio IC50 in the experiment filed under Mus musculus [2] is above 250. In the experiment with Rattus norvegicus [10], the inhibition in vivo at 20 mg/kg was 100%.

Take `CCCSCCc1cc(-c2ccc(S(C)(=O)=O)cc2)n(-c2ccccc2)c1C`: the Activity was 1.69 mL in the experiment on Rattus norvegicus [4]; 46 g in the experiment on Rattus norvegicus [5]; 25.9 with Mus musculus [6]; 40.3 g in the experiment on Rattus norvegicus [7]; 26.4 with Mus musculus [8]; 32.6 in the experiment with Mus musculus [9]. Also, the Activity in the experiment with Rattus norvegicus [11] came to 40.2 g. Moreover, the half-inhibitory concentration (IC50) in [1] was 0.014 µM; in experiment [3], above 10 µM. Also, the Ratio IC50 in the experiment listed under Mus musculus [2] is above 714. For the same compound, in the experiment on Rattus norvegicus [10], the inhibition in vivo at 20 mg/kg worked out at 100%.

These data come from ChEMBL document CHEMBL4364334, “Synthesis, biological evaluation and molecular modeling of novel selective COX-2 inhibitors: sulfide, sulfoxide, and sulfone derivatives of 1,5-diarylpyrrol-3-substituted scaffold” (Bioorg Med Chem, 2019).
